This note sets out measurements from ChEMBL document CHEMBL4513216, “Probing the Open Global Health Chemical Diversity Library for Multistage-Active Starting Points for Next-Generation Antimalarials” (ACS Infect Dis, 2020).

The nature of the series: Toxicity liver stage against HepG2, at 10uM. It is filed as cell-based. Details: test concentration 10 uM, cell line HepG2-A16-CD81EGFP. The settings on record: human, HepG2-A16-CD81EGFP cells; read-out: INHIBITION
In a few lines: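 Uninfected HepG2-A16-CD81EGFP cells, 3 × 10^3 per well, 1536-well, plated on prespotted compound at 10 μM final, parasite-free screening media added to match infected plates; puromycin 10 μM positive, DMSO 0.5% negative; run in parallel with 48 h PbLuc assay at 37 °C, 5% CO2; viability by CellTiter-Glo luminescence, normalized to controls.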
For the compound `Cc1cc(C)n(CC2CCCN2C(=O)c2ccc3nncn3c2)n1` (stereo unspecified), the cytotoxicity at 10 µM was 2.01%.

In the case of `Cc1cc(CN2CC[C@]3(C[C@@H](OCC(=O)N(C)C)CO3)C2)no1`, the cytotoxicity at 10 µM is -105%.

Regarding `Cc1cc(OCCC(=O)Nc2cccc(F)c2)nnc1C`, the cytotoxicity at 10 µM was -2.32%.

For the compound `Cc1ccc(CN2CCc3ncc(CNS(C)(=O)=O)n3CC2)o1`, the cytotoxicity at 10 µM is -9.9%.

On to `Cc1ncc(C(=O)N2CCC(C(=O)NC3CCCC3)C2)c(C)n1` (stereo unspecified), for which the cytotoxicity at 10 µM was determined as 6.3%.

As to `CC(C)(C)c1cc(NC(=O)CN2CCCC2Cn2cccn2)on1` (stereo unspecified), the cytotoxicity at 10 µM was -15.3%.

Consider `FC(F)(F)c1ccc(-c2cc(NC3CCNCC3)nc3[nH]ccc23)nc1`, for which the cytotoxicity at 10 µM was -0.608%.

Take `CCS(=O)(=O)NCC(=O)N(C1CC1)C1Cc2ccccc2C1`: the cytotoxicity at 10 µM came out at 4.25%.

As to `COCCN1C[C@@H]2[C@@H](OC)CCN(Cc3ccc(C)o3)[C@@H]2C1`, the cytotoxicity at 10 µM was -4.42%.

With `CCOC(=O)[C@H]1[C@@H](O)C(=O)N(C)C12CCN(S(=O)(=O)CC)CC2`, the cytotoxicity at 10 µM was -6.06%.

Regarding `COc1ccccc1CC(=O)N1CC[C@H](O)[C@]2(CCCO2)C1`, the cytotoxicity at 10 µM is -6.75%.

Turning to `COCC(=O)Nc1nnc2n(Cc3cccc(OC)c3)[nH]c(C)c1-2`, the cytotoxicity at 10 µM is -11.7%.

Consider `O=C(CC1Cn2ncnc2NC1=O)Nc1ccc(F)c(F)c1` (stereo unspecified), for which the cytotoxicity at 10 µM is 2.02%.

On to `c1csc(-c2nnc(CSCCN3CCOCC3)o2)c1`, for which the cytotoxicity at 10 µM is -5.77%.

In the case of `O=S(=O)(NCCNc1cc(-n2cccc2)ncn1)c1cccs1`, the cytotoxicity at 10 µM is -0.582%.

Regarding `CC(C)OCc1ccc(CNC(=O)CC(F)(F)F)cc1`, the cytotoxicity at 10 µM is -2.26%.

Regarding `COc1ccc(-n2ncc(C(=O)NCC3COC(C)(C)O3)c2N)cc1` (stereo unspecified), the cytotoxicity at 10 µM stood at 3.97%.

Consider `CC(C)NC(=O)[C@@H]1CCO[C@@H]2CCN(c3ncccn3)C[C@@H]21`, for which the cytotoxicity at 10 µM came out at 7.92%.

On to `CS(=O)(=O)NCCCSCc1cccc2cccnc12`, for which the cytotoxicity at 10 µM was 3.53%.

For `COc1cccc(N2CCN(Cc3ncc[nH]3)CC2=O)c1`, the cytotoxicity at 10 µM was -5.73%.

Consider `CCOc1cccc(CNC(=O)C(C)(C)C#N)c1OC(F)F`, for which the cytotoxicity at 10 µM was -45.5%.

As to `Cc1csc(CNC(=O)NC(C)c2ccc3c(c2)OCCO3)n1` (stereo unspecified), the cytotoxicity at 10 µM is -5.72%.

Consider `O=C(CNC(=O)c1ccccc1I)NCc1ccccc1F`, for which the cytotoxicity at 10 µM stood at 1.16%.

As for `COCCCN1CC2(CCCCN2C(=O)C2CCCCC2)CC1=O` (stereo unspecified), the cytotoxicity at 10 µM stood at 12.2%.

On to `COC(=O)NCCCC(=O)NC1(c2cccc(Cl)c2)CC1`, for which the cytotoxicity at 10 µM was -2.56%.

Regarding `CN(C)CC1CN(Cc2ccc(F)cc2)Cc2nccn2C1` (stereo unspecified), the cytotoxicity at 10 µM was -71.1%.

For `O=C1COc2cc(S(=O)(=O)NCCC3=CCCCC3)c(Cl)cc2N1`, the cytotoxicity at 10 µM is 18.6%.

Take `CC(C1CC1)N(C)C(=O)c1ccc(-n2ncc(C#N)c2N)cc1` (stereo unspecified): the cytotoxicity at 10 µM came to 3.51%.

Consider `CC(=O)NC(C)C1=CCCN(Cc2ccc(C(=O)O)cc2)C1` (stereo unspecified), for which the cytotoxicity at 10 µM is -12.1%.

For the compound `COc1ncccc1NC(=O)N1CCC(CN2CCOCC2)CC1`, the cytotoxicity at 10 µM was -6.78%.

`CCOCC(=O)N1CCC(c2cc3ncccc3c(O)n2)CC1`: the cytotoxicity at 10 µM was -30.1%.

Regarding `CCN(C(c1cccnc1)c1ccc(F)c(F)c1)S(C)(=O)=O` (stereo unspecified), the cytotoxicity at 10 µM is -0.69%.

Turning to `CN(C)CCNc1cc(-c2ncccc2Cl)c2cc[nH]c2n1`, the cytotoxicity at 10 µM amounted to 8.45%.

Consider `CN(C)CCn1c(=O)oc2ccc(NC(=O)C3CCCO3)cc21` (stereo unspecified), for which the cytotoxicity at 10 µM was determined as 0.743%.

For the compound `CCC(=O)N1CCCC(C(=O)c2cnn(-c3ccc(F)cc3)c2N)C1` (stereo unspecified), the cytotoxicity at 10 µM came to 4.57%.

For the compound `COc1c(C2CCCN2CC(=O)Nc2cccnc2)c(C)nn1C` (stereo unspecified), the cytotoxicity at 10 µM was -2.39%.

On to `COc1cc(N2CCC3(CC2)CNC(=O)CO3)ncn1`, for which the cytotoxicity at 10 µM is 2.57%.

`O=C(C1CC1)N1CCC2(CC1)CNCCO2`: the cytotoxicity at 10 µM was -2.82%.

On to `CCn1nc(C)c(CNC(=O)NCC(C)(O)c2ccco2)c1C` (stereo unspecified), for which the cytotoxicity at 10 µM was -10.8%.

For the compound `CC(NC(=O)NCCCc1n[nH]c(N)c1C#N)c1ccc(F)cc1` (stereo unspecified), the cytotoxicity at 10 µM was -13.7%.

Regarding `O=C(N[C@@H]1CN(Cc2ccc3cc[nH]c3c2)C[C@H]1O)c1cnccn1`, the cytotoxicity at 10 µM is -8.22%.

Turning to `Cc1nc(C2CCN2c2ncccn2)cc(N(C)C)n1` (stereo unspecified), the cytotoxicity at 10 µM is -4.8%.

Take `c1cc(CNCC2Cn3nncc3CO2)co1` (stereo unspecified): the cytotoxicity at 10 µM turned out to be 7.8%.

Regarding `Cc1cnn(CC2CCCN2Cc2cc(C)no2)c1` (stereo unspecified), the cytotoxicity at 10 µM is -1.66%.

For the compound `Cn1c(CO)nnc1SCc1c(F)cccc1Br`, the cytotoxicity at 10 µM is -41.2%.

In the case of `Cc1c(C2c3nc[nH]c3CCN2CCOCc2ccccc2)cnn1C` (stereo unspecified), the cytotoxicity at 10 µM was determined as 0.838%.

On to `Cc1ccc(Sc2ccc(CN3CCC4(CCCNC4=O)C3)o2)cc1` (stereo unspecified), for which the cytotoxicity at 10 µM is -3.68%.

As to `CCN1C(=O)[C@]2(CC[C@@H]3CN(S(=O)(=O)CC(C)C)C[C@@H]32)N=C1C`, the cytotoxicity at 10 µM is -78.2%.

In the case of `COC(=O)CSCc1noc(-c2ccc(C)cc2)n1`, the cytotoxicity at 10 µM was 4.13%.

As to `CC(=O)NCc1ccc(C(=O)N2CCCC2c2cnn(C)c2)s1` (stereo unspecified), the cytotoxicity at 10 µM was -13.6%.

As for `Cc1ccc(C(=O)N2C[C@@H](OCC3CCOCC3)[C@H]3OCCC[C@H]32)o1`, the cytotoxicity at 10 µM is -3.55%.

Regarding `O=C(c1cc(-c2ccco2)cs1)N1CCOCC1`, the cytotoxicity at 10 µM was 4.81%.

As to `CN(Cc1nnc(C2CC2)o1)Cc1ccccc1-c1ccccc1`, the cytotoxicity at 10 µM is 4.59%.

`O=C(NCCn1nc2ccccn2c1=O)c1cc(-c2ccccc2)[nH]n1`: the cytotoxicity at 10 µM was -28.5%.

`Cc1cnn(CC2CCN(CC(O)COc3ccc(F)cc3)CC2)c1` (stereo unspecified): the cytotoxicity at 10 µM is -10.9%.

As to `COc1ccccc1C(=O)N1CC(=O)N(Cc2ccco2)CC(O)C1` (stereo unspecified), the cytotoxicity at 10 µM was 4.45%.

Turning to `Cn1c(C(N)=O)cc2c1CN(C(=O)C1CC(=O)N(C(C)(C)C)C1)CC2` (stereo unspecified), the cytotoxicity at 10 µM was -49.6%.

`Cc1cc(NC(C)Cc2cccnc2)n2nccc2n1` (stereo unspecified): the cytotoxicity at 10 µM is 3.01%.

Consider `CC(C)N(Cc1cccnc1)C(=O)CSc1ccc(C#N)cc1`, for which the cytotoxicity at 10 µM was 3.18%.

Take `N[C@@H]1CC[C@H](C(=O)NCCn2cc(Cl)cn2)C1`: the cytotoxicity at 10 µM was -36.4%.

Take `CCc1ncncc1C(=O)NCCNS(=O)(=O)c1ccc(C)cc1`: the cytotoxicity at 10 µM is -5.95%.

As for `Cc1ccc(OC2CCN(S(=O)(=O)N(C)C)CC2)nc1`, the cytotoxicity at 10 µM worked out at 7.68%.

`CCOCCOC(C)C(=O)Nc1nccn1Cc1ccccc1` (stereo unspecified): the cytotoxicity at 10 µM came to 3.94%.

Turning to `CC(C)Cc1nc(CN(C)CCOc2ccccc2F)no1`, the cytotoxicity at 10 µM is -0.731%.

Turning to `O=C(NCc1ccccn1)[C@H]1COC[C@H]2CN(Cc3ccoc3)C[C@H]21`, the cytotoxicity at 10 µM was 1.54%.

For the compound `Cc1ccc(F)cc1C(=O)NCc1ccc(C(=O)O)o1`, the cytotoxicity at 10 µM was -10.1%.

`COC(=O)c1ccc(N2CCN(C(=O)C3CCC3)C(C)C2)cc1` (stereo unspecified): the cytotoxicity at 10 µM is -4.18%.

Take `Cc1cn[nH]c1C1COCCN1C(=O)c1cc(F)ccc1F` (stereo unspecified): the cytotoxicity at 10 µM was -0.658%.

Consider `COCc1nn(C(C)C)c2c1CCN(Cc1ccc(C)o1)C2`, for which the cytotoxicity at 10 µM came out at 2.32%.

As for `Cc1ccc(CN2Cc3nnn(C)c3C(COCc3ccccc3)C2)s1` (stereo unspecified), the cytotoxicity at 10 µM was 1.58%.

For the compound `CN(C)C(=O)Cc1nc(CN2CCCCC2Cn2cccn2)cs1` (stereo unspecified), the cytotoxicity at 10 µM was found to be 6.04%.

For the compound `CCCOC(=O)c1ccc(-c2ccc(/C=C3\C(=O)NC(=N)N3C)o2)cc1`, the cytotoxicity at 10 µM amounted to 2.91%.

As to `CC1CCCN(C(=O)c2nnn(-c3ccc(C(F)(F)F)cc3)n2)C1` (stereo unspecified), the cytotoxicity at 10 µM is -3.43%.

For `CCN(CC)CCNS(=O)(=O)c1cccc(CSC)c1`, the cytotoxicity at 10 µM is -7.99%.

On to `Cn1ccc(C(=O)NC2CCC23CCN(C(=O)N2CCCC2)CC3)c1` (stereo unspecified), for which the cytotoxicity at 10 µM came out at 2.01%.

As to `CCN1CCN(C)C(=O)C12CCN(Cc1cccc(C)c1)CC2`, the cytotoxicity at 10 µM is -2.95%.

`O=C(NCCCc1nc(=O)[nH][nH]1)Nc1cccc(F)c1`: the cytotoxicity at 10 µM was -51.1%.

Regarding `CC(C)(C)c1ncc(CNc2ccn(CCc3ccncc3)n2)s1`, the cytotoxicity at 10 µM was 26.1%.

With `CC(C)Oc1cccc(Cc2nc3c([nH]2)CCCNC3=O)c1`, the cytotoxicity at 10 µM was -12.9%.

As for `O=c1[nH]c2nc(N3CCOCC3)ncc2c(=O)n1-c1cccc(F)c1`, the cytotoxicity at 10 µM turned out to be 9.32%.

On to `Cc1nc2c(c(C)c1CC(=O)NCc1cccc(C#N)c1)c(=O)[nH]n2C`, for which the cytotoxicity at 10 µM was -0.722%.

On to `CCCC(=O)N1Cc2ccccc2CC2(CCN(C)C2)C1` (stereo unspecified), for which the cytotoxicity at 10 µM was 2.71%.

Turning to `CNc1ncc(CN2CCC(c3nnsc3S(C)(=O)=O)CC2)cn1`, the cytotoxicity at 10 µM is -0.085%.

Take `O=C(c1ccc(F)cc1)N1CC[C@H]2[C@H]1CCN2CC1CCOCC1`: the cytotoxicity at 10 µM was -76.4%.

On to `O=C(CCNC(=O)c1cccc(OC(F)F)c1)Nc1cccnc1`, for which the cytotoxicity at 10 µM stood at 0.258%.

Regarding `CC1(c2ccccc2)CCC(=O)N(CCN2CCCOC2=O)C1` (stereo unspecified), the cytotoxicity at 10 µM is -3.99%.

Regarding `CCC(CNC(=O)COC)Oc1cccc(F)c1` (stereo unspecified), the cytotoxicity at 10 µM was -44.6%.

As for `CC(=O)N1CCC(c2c(CN(C)C)cnc3cc(C)nn23)CC1`, the cytotoxicity at 10 µM is 2.54%.

For `COc1cc(OC)c(CNC(=O)NCC(=O)N2CCCC2)c(OC)c1`, the cytotoxicity at 10 µM came to 10.4%.

In the case of `O=C(c1cnccn1)N1C[C@H]2CC[C@@H](C1)N(C(=O)CCc1ccsc1)C2`, the cytotoxicity at 10 µM was determined as 3.24%.

In the case of `Cc1ccc(C)c(OCC(O)Cn2ncc3cnn(C)c(=O)c32)c1` (stereo unspecified), the cytotoxicity at 10 µM turned out to be 4.45%.

As for `CC(C)(C)c1cc(NC(=O)CN(Cc2cccs2)Cc2cccs2)on1`, the cytotoxicity at 10 µM was 14.2%.

For `O=C1NC2(CCN(C(=O)c3ccc(Cl)cn3)CC2)CC1c1ccccc1` (stereo unspecified), the cytotoxicity at 10 µM was found to be 2.75%.

As for `CC1CCN(C[C@H]2CN3CC[C@H]2C[C@@H]3CNC(=O)Nc2ccsc2)CC1`, the cytotoxicity at 10 µM was 2.95%.

As to `Cc1cc(C(=O)NCCN2CCN(S(C)(=O)=O)CC2)no1`, the cytotoxicity at 10 µM is -6.29%.

Regarding `Cn1cc(CN(Cc2ccccc2)CC(O)c2cccs2)cn1` (stereo unspecified), the cytotoxicity at 10 µM is -8.59%.
